Experimental data published in ChEMBL document CHEMBL4725360, “Optimization of Acetazolamide-Based Scaffold as Potent Inhibitors of Vancomycin-Resistant Enterococcus” (J Med Chem, 2020).
Converted amounts (≈) assume the structure as drawn. The source made the active and inactive calls. No cut-off for these calls is given here.

Assays:
Enterococcus faecium [1] = assay: Antibacterial activity against Enterococcus faecium ATCC 700221 by CLSI protocol based assay; type: functional
Method in brief: (§1)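 Broth microdilution per CLSI. Strains grown aerobically overnight on trypticase soy agar at 37 °C. Inoculum set to 0.5 McFarland, diluted in trypticase soy broth to about 5 × 10⁵ CFU/mL. Agents serially diluted, plates incubated aerobically at 37 °C for 18–20 h. MIC is the lowest concentration with no visible growth. Compound stocks 10 mg/mL in DMSO.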

Enterococcus faecium [2] = assay: Antibacterial activity against Enterococcus faecium NR-31903 incubated for 18 to 20 hrs under aerobic condition by CLSI protocol based broth microdilution assay; type: functional; conditions: time hrs 18-20; method in brief: as §1
Enterococcus faecium [3] = assay: Antibacterial activity against Enterococcus faecium NR-32052 incubated for 18 to 20 hrs under aerobic condition by CLSI protocol based broth microdilution assay; type: functional; conditions: time hrs 18-20; method in brief: as §1
Enterococcus faecium [4] = assay: Antibacterial activity against Enterococcus faecium NR-32065 incubated for 18 to 20 hrs under aerobic condition by CLSI protocol based broth microdilution assay; type: functional; conditions: time hrs 18-20; method in brief: as §1
Enterococcus faecalis [5] = assay: Antibacterial activity against Enterococcus faecalis HM-335 incubated for 18 to 20 hrs under aerobic condition by CLSI protocol based broth microdilution assay; type: functional; conditions: time hrs 18-20; method in brief: as §1
Enterococcus faecium [6] = assay: Bacteriostatic activity against Enterococcus faecium ATCC 700221 assessed as reduction in bacterial burden at 5 times MIC preincubated for 24 hrs followed by replating on soya agar plates and measured after 16 hrs by time-kill assay; type: functional, organism-based
Method in brief: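 E. faecium ATCC 700221 overnight culture diluted in trypticase soy broth to 3.5 × 10⁶ CFU/mL. […] Samples taken at 2, 4, 6, 8, 12 and 24 h, diluted in PBS and plated on trypticase soy agar. Colonies counted after 16 h at 37 °C. Detection limit 100 CFU/mL. Two-way ANOVA with Dunnett's test.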

Enterococcus faecium [7] = assay: Antibacterial activity against Enterococcus faecium NR-31972 incubated for 18 to 20 hrs under aerobic condition by CLSI protocol based broth microdilution assay; type: functional; conditions: time hrs 18-20; method in brief: as §1
Enterococcus faecium [8] = assay: Antibacterial activity against Enterococcus faecium NR-31916 incubated for 18 to 20 hrs under aerobic condition by CLSI protocol based broth microdilution assay; type: functional; conditions: time hrs 18-20; method in brief: as §1
Enterococcus faecium [9] = assay: Antibacterial activity against Enterococcus faecium NR-31914 incubated for 18 to 20 hrs under aerobic condition by CLSI protocol based broth microdilution assay; type: functional; conditions: time hrs 18-20; method in brief: as §1
Enterococcus faecium [10] = assay: Antibacterial activity against Enterococcus faecium NR-28978 incubated for 18 to 20 hrs under aerobic condition by CLSI protocol based broth microdilution assay; type: functional; conditions: time hrs 18-20; method in brief: as §1
Enterococcus faecium [11] = assay: Antibacterial activity against Enterococcus faecium HM968 incubated for 18 to 20 hrs under aerobic condition by CLSI protocol based broth microdilution assay; type: functional; conditions: time hrs 18-20; method in brief: as §1
Enterococcus faecium [12] = assay: Antibacterial activity against Enterococcus faecium NR-31971 incubated for 18 to 20 hrs under aerobic condition by CLSI protocol based broth microdilution assay; type: functional; conditions: time hrs 18-20; method in brief: as §1
Enterococcus faecium [13] = assay: Inhibition of carbonic anhydrase in Enterococcus faecium NR-31972 assessed as antibacterial activity incubated for 18 to 20 hrs in presence of ambient air by CLSI protocol based broth microdilution assay; conditions: time hrs 18-20
Method in brief: (§2)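 CLSI broth microdilution: inoculum about 5 × 10⁵ CFU/mL in trypticase soy broth with serial dilutions of agents. Paired plates incubated at 37 °C for 18–20 h, one set in ambient air ("normal"), the other under 5% CO₂. MIC is the lowest concentration completely inhibiting visible growth.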

Enterococcus faecalis [14] = assay: Antibacterial activity against Enterococcus faecalis NR-31970 incubated for 18 to 20 hrs under aerobic condition by CLSI protocol based broth microdilution assay; type: functional, organism-based; conditions: time hrs 18-20; method in brief: as §1
[15] = Cytotoxicity against human Caco2 cells incubated for 2 hrs by MTS assay; type: cell-based; conditions: Caco-2 cells
Method in brief: (§3)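 Caco-2 cells maintained in DMEM with 10% FBS, non-essential amino acids and penicillin-streptomycin at 37 °C, 5% CO₂. Compound exposure for 2 h in serum-free medium at several concentrations; DMSO-matched controls. Viability expressed relative to DMSO controls (mean ± SD), and CC₅₀ derived.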

Enterococcus faecium [16] = assay: Inhibition of carbonic anhydrase in Enterococcus faecium NR-31971 assessed as antibacterial activity incubated for 18 to 20 hrs in presence of ambient air by CLSI protocol based broth microdilution assay; conditions: time hrs 18-20; method in brief: as §2
Enterococcus faecium [17] = assay: Inhibition of carbonic anhydrase in Enterococcus faecium ATCC 700221 assessed as antibacterial activity incubated for 18 to 20 hrs in presence of 5% CO2 by CLSI protocol based broth microdilution assay; conditions: time hrs 18-20; method in brief: as §2
Enterococcus faecium [18] = assay: Inhibition of carbonic anhydrase in Enterococcus faecium NR-31972 assessed as antibacterial activity incubated for 18 to 20 hrs in presence of 5% CO2 by CLSI protocol based broth microdilution assay; conditions: time hrs 18-20; method in brief: as §2
Enterococcus faecium [19] = assay: Inhibition of carbonic anhydrase in Enterococcus faecium HM-965 assessed as antibacterial activity incubated for 18 to 20 hrs in presence of 5% CO2 by CLSI protocol based broth microdilution assay; conditions: time hrs 18-20; method in brief: as §2
Enterococcus faecium [20] = assay: Inhibition of carbonic anhydrase in Enterococcus faecium ATCC 700221 assessed as antibacterial activity incubated for 18 to 20 hrs in presence of ambient air by CLSI protocol based broth microdilution assay; conditions: time hrs 18-20; method in brief: as §2
Enterococcus faecalis [21] = assay: Inhibition of carbonic anhydrase in Enterococcus faecalis HM-334 assessed as antibacterial activity incubated for 18 to 20 hrs in presence of 5% CO2 by CLSI protocol based broth microdilution assay; conditions: time hrs 18-20; method in brief: as §2
Enterococcus faecium [22] = assay: Inhibition of carbonic anhydrase in Enterococcus faecium HM-965 assessed as antibacterial activity incubated for 18 to 20 hrs in presence of ambient air by CLSI protocol based broth microdilution assay; conditions: time hrs 18-20; method in brief: as §2
Enterococcus faecalis [23] = assay: Antibacterial activity against Enterococcus faecalis NR-31975 incubated for 18 to 20 hrs under aerobic condition by CLSI protocol based broth microdilution assay; type: functional, organism-based; conditions: time hrs 18-20; method in brief: as §1
Caco-2 = assay: Cytotoxicity against human Caco2 cells at 128 ug/ml incubated for 2 hrs by MTS assay; type: cell-based; conditions: caco-2, 2 h, dose 128 µg/ml; method in brief: as §3
Enterococcus faecalis [24] = assay: Inhibition of carbonic anhydrase in Enterococcus faecalis HM-334 assessed as antibacterial activity incubated for 18 to 20 hrs in presence of ambient air by CLSI protocol based broth microdilution assay; conditions: time hrs 18-20; method in brief: as §2
Enterococcus faecium [25] = assay: Inhibition of carbonic anhydrase in Enterococcus faecium NR-31971 assessed as antibacterial activity incubated for 18 to 20 hrs in presence of 5% CO2 by CLSI protocol based broth microdilution assay; conditions: time hrs 18-20; method in brief: as §2

## CCOc1ccc2nc(S(N)(=O)=O)sc2c1 [ETHOXZOLAMIDE]
Enterococcus faecium [1]
  MIC: 1 µg/mL (≈ 3.87 µM)

## CC(=O)/N=c1/sc(S(N)(=O)=O)nn1C [METHAZOLAMIDE]
Enterococcus faecium [1]
  MIC: 4 µg/mL (≈ 16.9 µM)

## CC(=O)NC[C@H]1CN(c2ccc(N3CCOCC3)c(F)c2)C(=O)O1 [LINEZOLID]
Enterococcus faecium [2]
  MIC: 1 µg/mL (≈ 2.96 µM)
Enterococcus faecium [3]
  MIC: 0.5 µg/mL (≈ 1.48 µM)
Enterococcus faecium [4]
  MIC: 0.25 µg/mL (≈ 0.741 µM)
Enterococcus faecalis [5]
  MIC: 0.5 µg/mL (≈ 1.48 µM)
Enterococcus faecium [6]
  Activity: Active
Enterococcus faecium [7]
  MIC: 0.5 µg/mL (≈ 1.48 µM)
Enterococcus faecium [8]
  MIC: 1 µg/mL (≈ 2.96 µM)
Enterococcus faecium [9]
  MIC: 1 µg/mL (≈ 2.96 µM)
Enterococcus faecium [10]
  MIC: 1 µg/mL (≈ 2.96 µM)
Enterococcus faecium [11]
  MIC: 0.5 µg/mL (≈ 1.48 µM)
Enterococcus faecium [12]
  MIC: 1 µg/mL (≈ 2.96 µM)

## NS(=O)(=O)c1nnc(NC(=O)CC2CCCCC2)s1
Enterococcus faecium [13]
  MIC: 0.06 µg/mL
Enterococcus faecalis [14]
  Activity: Active
Enterococcus faecium [2]
  MIC: 0.125 µg/mL (≈ 0.411 µM)
[15]
  CC50 at 2 h: > 128 µg/mL
Enterococcus faecium [16]
  MIC: 0.03 µg/mL
Enterococcus faecium [17]
  MIC: > 64 µg/mL
Enterococcus faecium [18]
  MIC: > 64 µg/mL
Enterococcus faecium [19]
  MIC: > 64 µg/mL
Enterococcus faecium [20]
  MIC: 0.06 µg/mL
Enterococcus faecalis [21]
  MIC: > 64 µg/mL
Enterococcus faecium [22]
  MIC: 0.06 µg/mL
Enterococcus faecalis [23]
  Activity: Active
Caco-2
  Activity: Non-Toxic
Enterococcus faecium [8]
  MIC: 0.125 µg/mL (≈ 0.411 µM)
Enterococcus faecalis [24]
  MIC: 0.03 µg/mL
Enterococcus faecium [10]
  MIC: 0.125 µg/mL (≈ 0.411 µM)
Enterococcus faecium [25]
  MIC: > 64 µg/mL
